Data set [1] has as its system Candida albicans. Description: Antimicrobial activity against antibiotic resistant Candida albicans clinical isolate 08030809 assessed as clone count at 5 times MIC after 6 hrs by colony counting assay (reference value: 14536 +/- 2467 CFU). The format is functional.
The subject of data set [2] is Candida albicans. The data set is described as follows: Antimicrobial activity against antibiotic resistant Candida albicans clinical isolate 08030809 assessed as clone count at 10 times MIC after 3 hrs by colony counting assay (reference value: 3687 +/- 543 CFU). The format is functional.
Data set [3] has as its system Candida albicans. The data set is described as follows: Antimicrobial activity against antibiotic resistant Candida albicans clinical isolate 08030401 after 16 hrs by broth dilution method. The class given is functional. The settings on record: isolate 08030401, 16 h. The essentials:
(§1)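 Broth microdilution in Sabouraud liquid medium. Samples are stocks in 0.9% NaCl, 10 µL added to 90 µL broth plus 100 µL of 2 × 10^5 CFU/mL yeast suspension. Incubated 16 h at 28°C, growth read by A600. MIC is the lowest concentration completely inhibiting growth; mean of three independent experiments.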

The test system of data set [4] is Candida albicans. The data set is described as follows: Antimicrobial activity against antibiotic resistant Candida albicans clinical isolate 08030809 in mouse vaginitis model assessed as decrease in colony count in lavage liquid of vagina at 20 ug administered as intravaginal instillation measured on day 6. The class given is functional.
Data set [5] relates to Candida albicans. Description: Antimicrobial activity against antibiotic resistant Candida albicans clinical isolate 08032821 compound treated in double distilled water measured after 36 hrs by disc diffusion method. The note with it: isolate 08032821, 36 h. The format is functional. The essentials:
(§2)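 Salt-tolerance test: peptide at 2 mg/mL was prepared in sterile ddH2O, in 150 mM NaCl, or in PBS (150 mM NaCl, 2.7 mM KCl, 1.5 mM KH2PO4, 8 mM K2HPO4, pH 7.2). Anti-C. albicans activity was then assessed by inhibition zone on Sabouraud medium with 0.7% agar.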
(Agar diffusion results depend on both activity and mobility in agar.)

For data set [6], the system named is Candida albicans. Description: Antimicrobial activity against antibiotic resistant Candida albicans clinical isolate 08030809 assessed as clone count at MIC after 1 min by colony counting assay (reference value: 62 +/- 7 CFU). The format is functional.
In data set [7] the test system is Candida albicans. Description: Effect on cell morphology in antibiotic resistant Candida albicans clinical isolate 08030809 assessed as cell membrane perforation at MIC to 2.5 times MIC after 30 mins by scanning electron microscopy. The class given is functional, organism-based. The essentials: (§3)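 Exponential-phase C. albicans 08030809 was washed in PBS and resuspended in Sabouraud medium. Cells were treated 30 min at 37°C alongside a vehicle control. They were then fixed in 2.5% glutaraldehyde (4°C, 2 h) and 1% osmium tetroxide, dehydrated through graded ethanol, freeze-dried from tert-butanol, gold-coated and imaged by SEM. Images are typical of three experiments.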

In data set [8] the test system is Candida albicans. Description: Antimicrobial activity against antibiotic resistant Candida albicans clinical isolate 08030809 assessed as clone count at MIC after 12 hrs by colony counting assay (reference value: 54153 +/- 8769 CFU). The class given is functional.
In data set [9] the test system is Mus musculus. The data set is described as follows: Antiinflammatory activity in antibiotic resistant Candida albicans clinical isolate 08030809 induced mouse vaginitis model assessed as reduction in IL-10 secretion in vaginal tissue administered as intravaginal instillation measured on day 10 by ELISA. The settings on record: Vagina. The class given is functional, organism-based. The essentials: (§4)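 Same estradiol-primed mouse model, infected intravaginally with C. albicans 08030809 and treated by intravaginal instillation (20 µL/mouse). Vaginal canals excised on day 10 of treatment and homogenised in 0.9% NaCl. Supernatant taken after 2,000 g for 15 min. TNF-α, IL-6, IL-1β and IL-10 measured by ELISA. Mean ± SE of three independent experiments; unpaired t-test versus vehicle.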
Background: An ELISA detects its analyte on a solid surface through an enzyme-linked reagent.

Data set [10] deals with Candida albicans. Description: Antimicrobial activity against antibiotic resistant Candida albicans clinical isolate 08030809 assessed as clone count at 5 times MIC after 12 hrs by colony counting assay (reference value: 54153 +/- 8769 CFU). The class given is functional.
Data set [11] has as its system Candida albicans. Description: Antimicrobial activity against Candida albicans ATCC 2002 assessed as inhibition of yeast growth after 16 hrs by broth dilution method. The class given is functional. The note with it: ATCC 2002, 16 h. The essentials: as §1
For data set [12], the system named is Mus musculus. The data set is described as follows: Antiinflammatory activity in antibiotic resistant Candida albicans clinical isolate 08030809 induced mouse vaginitis model assessed as reduction in IL-1beta secretion in vaginal tissue administered as intravaginal instillation measured on day 10 by ELISA. The format is functional, organism-based. The settings on record: Vagina. The essentials:
as §4

The subject of data set [13] is Candida albicans. Description: Antimicrobial activity against antibiotic resistant Candida albicans clinical isolate 08030809 assessed as clone count at 10 times MIC after 6 hrs by colony counting assay (reference value: 14536 +/- 2467 CFU). The class given is functional.
In data set [14] the test system is Candida albicans. The data set is described as follows: Antimicrobial activity against antibiotic resistant Candida albicans clinical isolate 08030809 in mouse vaginitis model assessed as colony count in lavage liquid of vagina at 20 ug administered as intravaginal instillation measured on day 16. The format is functional.
Data set [15] deals with Candida albicans. The data set is described as follows: Effect on cell morphology in antibiotic resistant Candida albicans clinical isolate 08030809 assessed as intracellular inclusions at MIC to 2.5 times MIC after 30 mins by scanning electron microscopy. The class given is functional, organism-based. The essentials: as §3
The subject of data set [16] is Candida albicans. Description: Antimicrobial activity against antibiotic resistant Candida albicans clinical isolate 08030809 assessed as clone count at MIC after 6 hrs by colony counting assay (reference value: 14536 +/- 2467 CFU). The format is functional.
Data set [17] concerns Candida albicans. The data set is described as follows: Antimicrobial activity against antibiotic resistant Candida albicans clinical isolate 08032815 compound treated in NaCl solution measured after 36 hrs by disc diffusion method. The class given is functional. The settings on record: isolate 08032815, 36 h. The essentials:
as §2

The subject of data set [18] is Candida albicans. The data set is described as follows: Antimicrobial activity against antibiotic resistant Candida albicans clinical isolate 08030809 assessed as clone count at 10 times MIC after 12 hrs by colony counting assay (reference value: 54153 +/- 8769 CFU). The class given is functional.
The subject of data set [19] is Mus musculus. Description: Antiinflammatory activity in antibiotic resistant Candida albicans clinical isolate 08030809 induced mouse vaginitis model assessed as microabscess number in vaginal tissue at 50 ug administered as intravaginal instillation measured on day 6 by hematoxylin-eosin staining based microscopic method (reference value: 61). The format is functional, Vagina. The essentials:
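Mice given weekly subcutaneous estradiol valerate (0.5 mg in 0.1 mL vegetable oil) 72 h before infection. Infected intravaginally with 20 µL of 10^7 CFU/mL C. albicans 08030809. Intravaginal instillation of 20 µL daily for 16 days. Vaginal canals excised after lavage, formalin-fixed, paraffin-embedded, HE-stained. Microabscesses counted per high-power field over 6 fields per section, three independent experiments.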

In data set [20] the test system is Candida albicans. The data set is described as follows: Antimicrobial activity against antibiotic resistant Candida albicans clinical isolate 08032710 compound treated in double distilled water measured after 36 hrs by disc diffusion method. The class given is functional. The note with it: isolate 08032710, 36 h. The essentials:
as §2

The subject of data set [21] is Candida albicans. The data set is described as follows: Antimicrobial activity against antibiotic resistant Candida albicans clinical isolate 08032710 compound treated in PBS solution measured after 36 hrs by disc diffusion method. The format is functional. The note with it: isolate 08032710, 36 h. The essentials: as §2
Data set [22] has as its system Mus musculus. The data set is described as follows: Antiinflammatory activity in antibiotic resistant Candida albicans clinical isolate 08030809 induced mouse vaginitis model assessed as reduction in IL-1beta secretion in vaginal tissue at 50 ug administered as intravaginal instillation measured on day 10 by ELISA. The class given is functional, Vagina. The essentials:
as §4

Data set [23] deals with HEK293. The data set is described as follows: Cytotoxicity against HEK293 cells assessed as cell viability at 0.39 to 100 ug/ml after 24 hrs by MTT assay. The note with it: human, hek293, 24 h. The class given is cell-based. The essentials:
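HEK293 seeded at 1 × 10^5 cells/mL in DMEM with 10% fetal calf serum and penicillin-streptomycin, 37 °C, 5% CO2. Cells exposed to sample for 24 h, then given MTT (5 mg/mL); formazan dissolved in DMSO and read at 570 nm. Done in triplicate.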
In general terms: Tetrazolium dyes change colour on reduction, which living cells bring about.

Calls of active or inactive are those of the source.

This note sets out measurements from ChEMBL document CHEMBL3779860, “A Designed Tryptophan- and Lysine/Arginine-Rich Antimicrobial Peptide with Therapeutic Potential for Clinical Antibiotic-Resistant Candida albicans Vaginitis” (J Med Chem, 2016).

On to H-VKRWKKWRWKWKKWV-NH2, for which the Activity in [1] was 0 CFU; in [2], 0 CFU; in data set [6] it was 18 CFU; in data set [8], 0 CFU; in [9], “Dose-dependent effect”; in data set [10] it was 0 CFU. For the same substance, the Activity result in data set [12] was “Dose-dependent effect”; in data set [13], 0 CFU; in data set [14], 5.4 ×10³ CFU/ml; in [16], 0 CFU; in [18], 0 CFU; in data set [19], 7. Besides, in data set [23], the Activity entry is given as “Non-toxic”. Further, the minimum inhibitory concentration (MIC) in data set [3] was found to be 4.69 mg/L; in data set [5], 2.65 mg/L; in [11] it was 0.59 mg/L; in data set [17], 2.79 mg/L; in data set [20], 2.79 mg/L; in [21] it was 2.79 mg/L. In addition, the “inhibition (INH)” value in data set [4] turned out to be 22%; in [22] it was 63%. Further, the outcome in data set [7] and in data set [15] was Active.

A word on the MIC: it is the smallest concentration in the dilution series that meets the test's criterion for growth inhibition.
